“And” between values parts separate entries of the source, which are not always exact repeats. Equal entries are not always repeated.
Assays:
[1] = Cytotoxicity against human MES-SA/Dx5 cells overexpressing MDR1 after 72 hrs by alamar blue assay; assay type: functional, cell-based; conditions: MES-SA/Dx5, 72 h
Method in brief: (§1)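 Cells seeded at 4 × 10³ per well and grown 24 h. Compounds dissolved in DMSO and diluted in medium to final concentrations, then incubated 72 h at 37 °C, 5% CO₂. Viable cells read by AlamarBlue; IC₅₀ taken as the concentration giving 50% growth inhibition.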

[2] = system: NCI-H460; assay: Antitumor activity against human H460 cells xenografted in nu/nu mouse assessed as tumor growth inhibition at 40 mg/kg, po QD for 5 days followed by 2days without treatment for 2 weeks; assay type: functional; parameters: scale not given: the % may be the effect or the level left
Method in brief: (§2)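 Female nude (nu/nu) mice (males for prostate model) implanted sc in the flank with tumor cells (1 × 10⁶ for H460). Dosing began at 100-150 mm³, 10 mice/group. Oral gavage in 5% DMSO/5% Tween 80/1% CMC in water, 5 days on/2 off per cycle, 2 or 4 cycles. Volume = length×width²/2, measured twice weekly. TGI = (1 − ΔT/ΔC)×100; TGD = extra days to reach 500 mm³ versus control.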

[3] = Tmax in CD-1 mouse brain at 50 mg/kg, ip by LC/MS/MS analysis; assay type: ADME, organism-based; parameters: dose 50 mg/kg, route intraperitoneal
Method in brief: (§3)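 CD-1 mice (~25 g) given 50 mg/kg ip in 5% DMSO/5% Tween 80 in water; three mice per time point, sampled up to 480 min. Blood taken by cardiac puncture into EDTA, then whole brain excised and homogenized in water. Proteins precipitated with ice-cold acetonitrile containing propranolol internal standard; supernatant analysed by HPLC/MS/MS.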

[4] = system: LNCaP; assay: Cytotoxicity against human LNCAP cells after 72 hrs by alamar blue assay; assay type: functional, cell-based; method in brief: as §1
[5] = system: Malme-3M; assay: Cytotoxicity against human MALME-3M cells after 72 hrs by alamar blue assay; assay type: functional, cell-based; method in brief: as §1
[6] = system: NCI-H460; assay: Cytotoxicity against human H460 cells after 72 hrs by alamar blue assay; assay type: functional, cell-based; method in brief: as §1
[7] = system: A-375; assay: Cytotoxicity against human A375 cells after 72 hrs by alamar blue assay; assay type: functional, cell-based; conditions: A-375, 72 h; method in brief: as §1
[8] = system: PC-3; assay: Antitumor activity against human PC3 cells xenografted in nu/nu mouse assessed as tumor growth delay at 40 mg/kg, po QD for 5 days followed by 2 days without treatment for 2 weeks; assay type: functional; method in brief: as §2
[9] = system: HT-29; assay: Antitumor activity against human HT-29 cells xenografted in nu/nu mouse assessed as tumor growth delay at 40 mg/kg, […]; assay type: functional; conditions: route oral
[10] = AUC in CD-1 mouse plasma at 50 mg/kg, ip by LC/MS/MS analysis; assay type: ADME, organism-based; parameters: dose 50 mg/kg, route intraperitoneal; method in brief: as §3
[11] = Half life in CD-1 mouse brain at 50 mg/kg, ip by LC/MS/MS analysis; assay type: ADME, organism-based; parameters: dose 50 mg/kg, route intraperitoneal; method in brief: as §3
[12] = system: IGROV-1; assay: Cytotoxicity against human IGROV1 cells after 72 hrs by alamar blue assay; assay type: functional, cell-based; conditions: IGROV-1, 72 h; method in brief: as §1
[13] = Resistance ratio of IC50 for human H69AR cells overexpressing MRP1 after 72 hrs s to IC50 for human H69 cells after 72 hrs
[14] = Ratio of IC50 for mouse bone marrow cell to IC50 for human bone marrow cell; assay type: cell-based; conditions: bone marrow cells
Method in brief: (§4)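 CFU-GM colony assay in triplicate at 2 × 10⁴ cells per culture, using thawed normal human bone marrow or fresh mouse femoral marrow. Colonies were scored after 16-18 days. The IC50 or IC90 from each species gave the mouse/human ratio.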

[15] = system: HT-29; assay: Cytotoxicity against human HT-29 cells after 72 hrs by alamar blue assay; assay type: functional, cell-based; conditions: HT-29, 72 h; method in brief: as §1
[16] = system: PC-3; assay: Antitumor activity against human PC3 cells xenografted in nu/nu mouse assessed as tumor growth inhibition at 40 mg/kg, po QD for 5 days followed by 2 days without treatment for 2 weeks; assay type: functional; parameters: scale not given: the % may be the effect or the level left; method in brief: as §2
[17] = Cytotoxicity against mouse bone marrow cell by CFU-GM assay; assay type: cell-based
Method in brief: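 CFU-GM colony assay on normal human bone marrow (thawed) or mouse femoral marrow (freshly extracted). Human colonies scored after 16-18 days. IC₅₀ taken from triplicate assays.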

[18] = Half life in CD-1 mouse plasma at 50 mg/kg, ip by LC/MS/MS analysis; assay type: ADME, organism-based; parameters: dose 50 mg/kg, route intraperitoneal; method in brief: as §3
[19] = Tmax in CD-1 mouse plasma at 50 mg/kg, ip by LC/MS/MS analysis; assay type: ADME, organism-based; parameters: dose 50 mg/kg, route intraperitoneal; method in brief: as §3
[20] = Cytotoxicity against human bone marrow cell by CFU-GM assay; assay type: cell-based
[21] = system: NCI-H460; assay: Ratio IC50 for human H460 cells after 72 hrs in presence of 40 mg/ml HSA to IC50 for human H460 cells after 72 hrs; assay type: functional
Method in brief: (§5)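 H460 cells seeded at 4 × 10³ per well and grown 24 h. Compounds then cocultured with cells for 72 h at 37 °C, with or without 40 mg/mL human serum albumin. Viability read by AlamarBlue; IC₅₀ = 50% growth inhibition. Ratio compares the IC₅₀ with HSA to the IC₅₀ without.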

[22] = Ratio of drug level in brain to plasma in CD-1 mouse at 50 mg/kg, ip; assay type: ADME, organism-based; parameters: dose 50 mg/kg, route intraperitoneal; method in brief: as §3
[23] = Resistance ratio of IC50 for human MES-SA/Dx5 cells overexpressing MDR1 after 72 hrs to IC50 for human MESSA cells after 72 hrs; assay type: functional
Method in brief: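 Cytotoxicity compared in MDR1-overexpressing lines and their parental wild-type lines. 72 h exposure at 37 °C, viability by AlamarBlue, IC₅₀ at 50% growth inhibition. Resistance ratio = IC₅₀ in overexpressing line / IC₅₀ in parental line.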

[24] = Ratio of IC90 for mouse bone marrow cell to IC90 for human bone marrow cell; assay type: ADME, cell-based; conditions: bone marrow cells; method in brief: as §4
[25] = system: PC-3; assay: Cytotoxicity against human PC3 cells after 72 hrs by alamar blue assay; assay type: functional, cell-based; conditions: PC-3, 72 h; method in brief: as §1
[26] = Cytotoxicity against human MESSA cells after 72 hrs by alamar blue assay; assay type: functional, cell-based; conditions: MES-SA; method in brief: as §1
[27] = Cmax in CD-1 mouse plasma at 50 mg/kg, ip by LC/MS/MS analysis; assay type: ADME, organism-based; parameters: dose 50 mg/kg, route intraperitoneal; method in brief: as §3
[28] = system: SK-MEL-2; assay: Cytotoxicity against human SK-MEL-2 cells after 72 hrs by alamar blue assay; assay type: functional, cell-based; conditions: SK-MEL-2, 72 h; method in brief: as §1
[29] = system: HT-29; assay: Antitumor activity against human HT-29 cells xenografted in nu/nu mouse assessed as tumor growth inhibition at 40 mg/kg, […]; assay type: functional; parameters: scale not given: the % may be the effect or the level left; conditions: route oral
[30] = system: Mus musculus; assay: Toxicity in nu/nu mouse assessed as body weight loss at 40 mg/kg, po QD for 5 days followed by 4 days without treatment for 2 weeks; assay type: organism-based; parameters: dose 40 mg/kg, route oral; conditions: in vivo
[31] = Cmax in CD-1 mouse brain at 50 mg/kg, ip by LC/MS/MS analysis; assay type: ADME, organism-based; parameters: dose 50 mg/kg, route intraperitoneal; method in brief: as §3
[32] = system: Mus musculus; assay: Toxicity in nu/nu mouse assessed as body weight loss at 40 mg/kg, po QD for 5 days followed by 2 days without treatment for 2 weeks; assay type: organism-based; parameters: dose 40 mg/kg, route oral; conditions: in vivo
Method in brief: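 Female nude (nu/nu) mice (males for prostate model) bearing sc xenografts, dosing started at 100-150 mm³, 10/group. Oral gavage in 5% DMSO/5% Tween 80/1% CMC in water, QD 5 days on/2 off per cycle, 2 or 4 cycles. Body weight recorded twice weekly; maximum loss reported.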

[33] = system: NCI-H69; assay: Cytotoxicity against human H69 cells after 72 hrs by alamar blue assay; assay type: functional, cell-based; conditions: NCI-H69, 72 h; method in brief: as §1
[34] = system: NCI-H460; assay: Antitumor activity against human H460 cells xenografted in nu/nu mouse assessed as tumor growth delay at 40 mg/kg, po QD for 5 days followed by 2days without treatment for 2 weeks; assay type: functional; method in brief: as §2
[35] = system: DU-145; assay: Cytotoxicity against human DU145 cells after 72 hrs by alamar blue assay; assay type: functional, cell-based; conditions: DU-145, 72 h; method in brief: as §1
[36] = system: NCI-H460; assay: Cytotoxicity against human H460 cells after 72 hrs by alamar blue assay in presence of 40 mg/ml HSA; assay type: functional, cell-based; conditions: NCI-H460, 72 h; method in brief: as §5
[37] = AUC in CD-1 mouse brain at 50 mg/kg, ip by LC/MS/MS analysis; assay type: ADME, organism-based; parameters: dose 50 mg/kg, route intraperitoneal; method in brief: as §3
[38] = system: H69AR; assay: Cytotoxicity against human H69AR cells overexpressing MRP1 after 72 hrs by alamar blue assay

CCc1c2c(nc3ccccc13)-c1c(N)c3c(c(=O)n1C2)COC(=O)[C@]3(O)CC
IC50 [1]: 12 nM | Activity [2]: 84% | Tmax [3]: 1 h | IC50 [4]: 120 nM | IC50 [5]: 1200 nM | IC50 ([6]; Homo sapiens, NCI-H460, 72 h): 7 nM | IC50 ([6]; nci-h460): 12 nM | IC50 [7]: 7 nM | Time [8]: 45 days | Time [9]: 30 days | AUC [10]: 1070 ng·h/mL | half-life [11]: 4 h | IC50 [12]: 20 nM | Ratio [13]: 2.2 | selectivity ratio [14]: 6 | IC50 [15]: 300 nM | Activity [16]: 107% | IC50 [17]: 110 nM | half-life [18]: 4.17 h | Tmax [19]: 1 h | IC50 ([20]; Homo sapiens, Bone marrow cell): 620 nM | IC90 ([20]; human, bone marrow cells): 4500 nM | Ratio [21]: 10 | Kp [22]: 70 | Ratio [23]: 3 | selectivity ratio [24]: 650 | IC50 [25]: 24 nM | IC50 [26]: 4 nM | Cmax [27]: 300 ng/mL | IC50 [28]: 130 nM | Activity [29]: 101% | Activity [30]: 3% and 8% | Cmax [31]: 300 ng/mL | Activity [32]: 4% | IC50 [33]: 110 nM | Time [34]: 14 days | IC50 [35]: 1200 nM | IC50 [36]: 120 nM | AUC [37]: 750 ng·h/mL | IC50 [38]: 240 nM

— ChEMBL document CHEMBL1687926, “14-Aminocamptothecins: their synthesis, preclinical activity, and potential use for cancer treatment” (J Med Chem, 2011)
